Test results published in ChEMBL document CHEMBL2086296, “Synthesis of novel quinoline-2-one based chalcones of potential anti-tumor activity” (Eur J Med Chem, 2012).

Tests used:
[1] = tested on: SF-268; assay: Cytotoxicity against human SF268 cells after 24 hrs by SRB assay; format: functional; details: SF-268, 24 h
Procedure, shortened: (§1)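 NCI 60-line screen. Cells in RPMI 1640 with 5% FBS and 2 mM L-glutamine, seeded at 5,000–40,000 cells/well by doubling time, then incubated 24 h at 37 °C, 5% CO2 before dosing. Time-zero plates fixed with TCA at drug addition. DMSO stocks diluted in medium with gentamicin to five concentrations, […]. Protein read by SRB staining. GI50, TGI and LC50 derived relative to control and time-zero.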

[2] = tested on: SK-MEL-2; assay: Cytotoxicity against human SK-MEL-2 cells after 24 hrs by SRB assay; format: functional; details: SK-MEL-2, 24 h; procedure, shortened: as §1
[3] = tested on: SR; assay: Cytotoxicity against human SR cells after 24 hrs by SRB assay; format: cell-based
Procedure, shortened: (§2)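 NCI 60-cell-line screen: cells grown in RPMI 1640 with 5% FBS and 2 mM L-glutamine, seeded at 5,000–40,000 cells/well by doubling time, and preincubated 24 h at 37 °C in 5% CO2. Time-zero plates were TCA-fixed. DMSO stocks were diluted in medium with gentamicin to five concentrations (100, 10, 1.0, 0.1, […]). Protein was read by SRB, and GI50, TGI and LC50 were derived against time-zero.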

[4] = tested on: SW-620; assay: (§3) Cytotoxicity against human SW620 cells after 24 hrs by SRB assay; format: functional; details: SW-620, 24 h
Procedure, shortened: (§4)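 NCI 60-cell screen. Cells are grown in RPMI 1640 with 5% FBS and 2 mM L-glutamine and seeded at 5,000–40,000 cells/well according to doubling time. They are preincubated 24 h at 37 °C in 5% CO2, and Tz plates are TCA-fixed at drug addition. Drug stock is in DMSO, diluted in medium with gentamicin, and tested at five concentrations (100, 10, 1.0, 0.1, […]). Protein is read by SRB staining. GI50, TGI and LC50 are derived relative to time-zero and control wells.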

[5] = tested on: SK-MEL-5; assay: Cytotoxicity against human SK-MEL-5 cells after 24 hrs by SRB assay; format: cell-based; details: sk-mel-5, 24 h
Procedure, shortened: (§5)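 NCI 60-cell screen. Cells grown in RPMI 1640 with 5% FBS and 2 mM L-glutamine, seeded at 5,000–40,000 cells/well, preincubated 24 h at 37 °C in 5% CO2. Drug stock in DMSO, diluted in medium with gentamicin; five final concentrations, 100, 10, 1.0, 0.1 and […]. Time-zero plates were TCA-fixed. Protein read by SRB staining; GI50, TGI and LC50 taken relative to time-zero.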

[6] = tested on: HCT-15; assay: Cytotoxicity against human HCT15 cells after 24 hrs by SRB assay; format: functional; details: HCT-15, 24 h; procedure, shortened: as §1
[7] = tested on: COLO 205; assay: Cytotoxicity against human COLO205 cells after 24 hrs by SRB assay; format: cell-based; details: colo 205, 24 h; procedure, shortened: as §5
[8] = tested on: NCI-H322M; assay: Cytotoxicity against human NCI-H322M cells after 24 hrs by SRB assay; format: functional; procedure, shortened: as §1
[9] = tested on: OVCAR-3; assay: Cytotoxicity against human OVCAR3 cells after 24 hrs by SRB assay; format: functional; details: OVCAR-3, 24 h; procedure, shortened: as §1
[10] = tested on: UACC-62; assay: Cytotoxicity against human UACC62 cells after 24 hrs by SRB assay; format: functional; details: UACC-62, 24 h; procedure, shortened: as §4
[11] = tested on: SF-539; assay: Cytotoxicity against human SF539 cells after 24 hrs by SRB assay; format: cell-based; details: sf-539, 24 h; procedure, shortened: as §5
[12] = tested on: OVCAR-5; assay: Cytotoxicity against human OVCAR5 cells after 24 hrs by SRB assay; format: functional; details: OVCAR-5, 24 h; procedure, shortened: as §1
[13] = tested on: SW-620; assay: as §3; format: cell-based; details: sw-620, 24 h; procedure, shortened: as §2
[14] = tested on: RXF 393; assay: Cytotoxicity against human RXF393 cells after 24 hrs by SRB assay; format: functional; details: RXF 393, 24 h; procedure, shortened: as §1
[15] = tested on: SNB-75; assay: Cytotoxicity against human SNB75 cells after 24 hrs by SRB assay; format: cell-based; details: snb-75, 24 h; procedure, shortened: as §2
[16] = tested on: CAKI-1; assay: Cytotoxicity against human CAKI-1 cells after 24 hrs by SRB assay; format: cell-based; details: caki-1, 24 h; procedure, shortened: as §5
[17] = tested on: HOP-92; assay: Cytotoxicity against human HOP92 cells after 24 hrs by SRB assay; format: functional; details: HOP-92, 24 h; procedure, shortened: as §1
[18] = tested on: SK-MEL-28; assay: Cytotoxicity against human SK-MEL-28 cells after 24 hrs by SRB assay; format: cell-based; details: sk-mel-28, 24 h; procedure, shortened: as §5
[19] = tested on: LOX IMVI; assay: Cytotoxicity against human LOXIMVI cells after 24 hrs by SRB assay; format: functional; procedure, shortened: as §1
[20] = tested on: UACC-257; assay: (§6) Cytotoxicity against human UACC257 cells after 24 hrs by SRB assay; format: functional; details: UACC-257, 24 h; procedure, shortened: as §4
[21] = tested on: IGROV-1; assay: Cytotoxicity against human IGROV1 cells after 24 hrs by SRB assay; format: functional; details: IGROV-1, 24 h; procedure, shortened: as §1
[22] = tested on: Malme-3M; assay: (§7) Cytotoxicity against human MALME-3M cells after 24 hrs by SRB assay; format: cell-based; procedure, shortened: as §5
[23] = tested on: Malme-3M; assay: as §7; format: functional; procedure, shortened: as §1
[24] = tested on: NCI-H226; assay: Cytotoxicity against human NCI-H226 cells after 24 hrs by SRB assay; format: cell-based; details: nci-h226, 24 h; procedure, shortened: as §5
[25] = tested on: NCI-H460; assay: Cytotoxicity against human NCI-H460 cells after 24 hrs by SRB assay; format: cell-based; details: nci-h460, 24 h; procedure, shortened: as §5
[26] = tested on: EKVX; assay: Cytotoxicity against human EKVX cells after 24 hrs by SRB assay; format: functional; procedure, shortened: as §1
[27] = tested on: MDA-MB-435; assay: Cytotoxicity against human MDA-MB-435 cells after 24 hrs by SRB assay; format: functional; details: MDA-MB-435, 24 h; procedure, shortened: as §1
[28] = tested on: HOP-62; assay: Cytotoxicity against human HOP62 cells after 24 hrs by SRB assay; format: functional; details: HOP-62, 24 h; procedure, shortened: as §1
[29] = tested on: NCI-H23; assay: Cytotoxicity against human NCI-H23 cells after 24 hrs by SRB assay; format: cell-based; details: nci-h23, 24 h; procedure, shortened: as §5
[30] = tested on: SF-295; assay: Cytotoxicity against human SF295 cells after 24 hrs by SRB assay; format: cell-based; details: sf-295, 24 h; procedure, shortened: as §5
[31] = tested on: UACC-257; assay: as §6; format: cell-based; details: uacc-257, 24 h; procedure, shortened: as §2
[32] = tested on: TK-10; assay: Cytotoxicity against human TK10 cells after 24 hrs by SRB assay; format: cell-based; details: tk-10, 24 h; procedure, shortened: as §2
[33] = tested on: MDA-MB-231; assay: Cytotoxicity against human MDA-MB-231 cells after 24 hrs by SRB assay; format: functional; details: MDA-MB-231, 24 h; procedure, shortened: as §1
[34] = tested on: OVCAR-4; assay: (§8) Cytotoxicity against human OVCAR4 cells after 24 hrs by SRB assay; format: cell-based; details: ovcar-4, 24 h; procedure, shortened: as §5
[35] = tested on: OVCAR-4; assay: as §8; format: functional; details: OVCAR-4, 24 h; procedure, shortened: as §1

With `O=C(/C=C/c1cc2ccccc2[nH]c1=O)c1ccc(O)cc1` as the compound, how does the GI50 [1] read?
The GI50 was 3.76 µM.

And the TGI [1]?
Its TGI is 23.3 µM.

What about the GI50 [2] of the same compound?
The GI50 was 4.13 µM.

What about the TGI [2] of the same compound?
The TGI was 13.6 µM.

What about the LC50 [3] of the same compound?
The LC50 was over 100 µM.

What about the GI50 [4] of the same compound?
Its GI50 is 1.89 µM.

What about the TGI [4] of the same compound?
The TGI was 4.45 µM.

And the LC50 [5]?
Its LC50 is 37.3 µM.

What about the GI50 [6] of the same compound?
Its GI50 is 2.71 µM.

And the TGI [6]?
The TGI was 12.8 µM.

And the LC50 [7]?
Its LC50 is 76.8 µM.

And the GI50 [8]?
Its GI50 is 3.98 µM.

What about the TGI [8] of the same compound?
The TGI was 16.8 µM.

And the GI50 [9]?
Its GI50 is 3.22 µM.

What about the TGI [9] of the same compound?
Its TGI is 11.8 µM.

And the GI50 [10]?
Its GI50 is 2.88 µM.

And the TGI [10]?
The TGI was 8.73 µM.

And the LC50 [11]?
The LC50 was 61.674 µM.

And the GI50 [12]?
The GI50 was 3.2 µM.

What about the TGI [12] of the same compound?
The TGI was 12.8 µM.

And the LC50 [13]?
The LC50 was over 100 µM.

What about the GI50 [14] of the same compound?
The GI50 was 1.65 µM.

What about the TGI [14] of the same compound?
Its TGI is 3.23 µM.

And the LC50 [15]?
The LC50 was 55 µM.

What about the LC50 [16] of the same compound?
Its LC50 is over 100 µM.

And the GI50 [17]?
The GI50 was 3.26 µM.

What about the TGI [17] of the same compound?
Its TGI is 23.2 µM.

What about the LC50 [18] of the same compound?
Its LC50 is 66.3 µM.

What about the GI50 [19] of the same compound?
The GI50 was 2.47 µM.

And the TGI [19]?
The TGI was 12.7 µM.

What about the GI50 [20] of the same compound?
The GI50 was 3.87 µM.

What about the TGI [20] of the same compound?
Its TGI is 16 µM.

What about the GI50 [21] of the same compound?
Its GI50 is 4.35 µM.

And the TGI [21]?
The TGI was 45.1 µM.

What about the LC50 [22] of the same compound?
Its LC50 is over 100 µM.

And the GI50 [23]?
The GI50 was 10.4 µM.

And the TGI [23]?
Its TGI is 33.6 µM.

And the LC50 [24]?
The LC50 was 34.5 µM.

What about the LC50 [25] of the same compound?
The LC50 was over 100 µM.

And the GI50 [26]?
The GI50 was 13.4 µM.

What about the TGI [26] of the same compound?
The TGI was 27.2 µM.

What about the GI50 [27] of the same compound?
The GI50 was 2.94 µM.

And the TGI [27]?
Its TGI is 16.8 µM.

And the GI50 [28]?
The GI50 was 2.62 µM.

And the TGI [28]?
The TGI was 8.17 µM.

What about the LC50 [29] of the same compound?
The LC50 was over 100 µM.

What about the LC50 [30] of the same compound?
Its LC50 is over 100 µM.

What about the LC50 [31] of the same compound?
The LC50 was 47.9 µM.

What about the LC50 [32] of the same compound?
Its LC50 is 34.6 µM.

And the GI50 [33]?
The GI50 was 2.31 µM.

What about the TGI [33] of the same compound?
Its TGI is 15 µM.

What does the source list for `O=C(/C=C/c1cc2ccccc2[nH]c1=O)/C=C/c1cc2ccccc2[nH]c1=O`?
GI50 [1]: 3.75 µM; TGI [1]: > 100 µM; GI50 [2]: > 100 µM; TGI [2]: > 100 µM; LC50 [3]: > 100 µM; GI50 [4]: 1 µM; TGI [4]: 3.92 µM; LC50 [5]: > 100 µM; GI50 [6]: 2.02 µM; TGI [6]: > 100 µM; LC50 [7]: > 100 µM; GI50 [9]: 4.2 µM; TGI [9]: > 100 µM; GI50 [10]: 4.61 µM; TGI [10]: > 100 µM; LC50 [11]: > 100 µM; LC50 [13]: > 100 µM; GI50 [14]: 1.79 µM; TGI [14]: 3.73 µM; LC50 [34]: > 100 µM; GI50 [35]: 2.06 µM; TGI [35]: > 100 µM; LC50 [16]: > 100 µM; GI50 [17]: > 100 µM; TGI [17]: > 100 µM; LC50 [18]: > 100 µM; GI50 [19]: 0.134 µM; TGI [19]: 0.352 µM; GI50 [20]: 1.98 µM; TGI [20]: 4.79 µM; LC50 [24]: > 100 µM; LC50 [25]: > 100 µM; GI50 [26]: 2.61 µM; TGI [26]: > 100 µM; GI50 [27]: 0.258 µM; TGI [27]: 0.81 µM; GI50 [28]: 3.65 µM; TGI [28]: > 100 µM; LC50 [29]: > 100 µM; LC50 [30]: > 100 µM; LC50 [31]: > 100 µM; LC50 [32]: > 100 µM; GI50 [33]: 3.49 µM; TGI [33]: > 100 µM
